The series relates to HEK 293 cells. Nature of the series: MTT cell viability. The format is cell-based, human. As to conditions: MTT assay, 48 h, studied concentration range 100–0.01 μM. The gist of the method:
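Seeding in DMEM with 10% FBS was 8000 cells/well for MCF-7 and MDA-MB-468 and 5000 cells/well for HEK 293. Cells were held 24 h at 37 °C, 5% CO2, humidified, then exposed to test compounds at varied concentrations for 48 h. MTT reagent (5 mg/mL) was added for 2–4 h and formazan dissolved in DMSO. Absorbance was read at 570/690 nm and % survival calculated.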

Entries after “also recorded” stand apart in the source; their conditions may differ.

On to `O=S(=O)(NN=Cc1cn(CCN2CCOCC2)c2ccccc12)c1ccc(Cl)cc1` [Compound 5f, 4-Chloro-N′-((1-(2-morpholinoethyl)-1H-indol-3-yl)methylene)benzenesulfonohydrazide], for which the “toxicity against HEK 293 noncancerous cells” value is given as “biocompatible; also recorded: nontoxic”.

(Values after PMC9685603 (ACS Omega, 2022).)
